{"source": "ChEMBL document CHEMBL1124579", "about": "“7-Heteroaryl-1,2,3,5-tetrahydroimidazo[2,1-b]quinazolin -2(1H)-one derivatives with cardiac stimulant activity” (J Med Chem, 1989)", "key": {"Canis familiaris [1]": {"tested_on": "Canis familiaris", "experiment": "Relative inotropic response (50 umg/kg Intravenously) to that of 4-[4-[2-(1,1-dioxo-2-isothiazolidinyl)ethyl]-1-piperidinyl]-6,7-dimethoxyquinazoline […], in dog", "format": "functional, Canis lupus familiaris", "outline": "(§1)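 Anesthetized dog with a left-ventricular catheter introduced via the carotid artery; dP/dtmax is derived from LV pressure. The standard quinazoline (50 μg/kg iv) is given first, then the test compound iv in saline 0.5 h later, in the same dog. Relative potency = (% increase in dP/dtmax to drug ÷ % increase to standard) × (dose standard ÷ dose drug).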"}, "Canis familiaris [2]": {"tested_on": "Canis familiaris", "experiment": "Percent increase in dP/dtmax (positive inotropic activity) in anesthetized dog after administration of 50 ug/kg Intravenously", "format": "functional, Canis lupus familiaris", "outline": "(§2)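 Anesthetized dog with a catheter-tip transducer passed into the left ventricle via the carotid artery. LV pressure is differentiated to give dP/dtmax, the contractility index. There is 0.75 h equilibration after surgery. The compound is given iv in 0.9% saline (4 mL), 0.5 h after the standard agent (50 μg/kg). The cycle is repeated once control levels return, at least 0.5 h apart. The result is the % increase in dP/dtmax.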"}, "Canis familiaris [3]": {"tested_on": "Canis familiaris", "experiment": "Percent increase in dP/dtmax (positive inotropic activity) in anesthetized dog after administration of 250 ug/kg Intravenously", "format": "functional, Canis lupus familiaris", "outline": "as §2"}, "Canis familiaris [4]": {"tested_on": "Canis familiaris", "experiment": "Relative inotropic response (10 ug/kg Intravenously) to that of 4-[4-[2-(1,1-dioxo-2-isothiazolidinyl)ethyl]-1-piperidinyl]-6,7-dimethoxyquinazoline (5- ug/kg), in dog", "format": "functional, Canis lupus familiaris", "outline": "as §1"}, "Canis familiaris [5]": {"tested_on": "Canis familiaris", "experiment": "Cardiac contractility (decrease in the QA interval) in conscious dog, 3 hours after oral administration (dose 1 mg/kg)", "format": "functional, Canis lupus familiaris", "outline": "(§3)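 Conscious dogs; the test substance is given by gavage as a solution. The QA interval is the time from the ECG R wave to the upstroke of the arterial pressure pulse, measured by computer. It is recorded every 0.16 h from 0.5 h before dosing to 4 h after. Each point is the mean of six consecutive sets, each averaged over 8 s. The result is the change from the mean predose value.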"}, "Canis familiaris [6]": {"tested_on": "Canis familiaris", "experiment": "Percent increase in dP/dtmax (positive inotropic activity) in anesthetized dog after administration of 10 micro mg/kg Intravenously", "format": "functional, Canis lupus familiaris", "outline": "as §2"}, "Canis familiaris [7]": {"tested_on": "Canis familiaris", "experiment": "Cardiac contractility (decrease in the QA interval) in conscious dog 1 hour after oral administration (dose 1 mg/kg)", "format": "functional, Canis lupus familiaris", "outline": "as §3"}, "Canis familiaris [8]": {"tested_on": "Canis familiaris", "experiment": "Relative inotropic response (50 micro mg/kg Intravenously) to that of 4-[4-[2-(1,1-dioxo-2-isothiazolidinyl)ethyl]-1-piperidinyl]-6,7-dimethoxyquinazoline (5- ug/kg), in dog", "format": "functional, Canis lupus familiaris", "outline": "as §1"}, "Canis familiaris [9]": {"tested_on": "Canis familiaris", "experiment": "Relative inotropic response (20 micro mg/kg Intravenously) to that of 4-[4-[2-(1,1-dioxo-2-isothiazolidinyl)ethyl]-1-piperidinyl]-6,7-dimethoxyquinazoline (5- ug/kg), in dog", "format": "functional, Canis lupus familiaris", "outline": "as §1"}, "Canis familiaris [10]": {"tested_on": "Canis familiaris", "experiment": "Percent increase in dP/dtmax (positive inotropic activity) in anesthetized dog after administration of 20 ug/kg Intravenously", "format": "functional, Canis lupus familiaris", "outline": "as §2"}, "Canis familiaris [11]": {"tested_on": "Canis familiaris", "experiment": "Cardiac contractility (decrease in the QA interval) in conscious dog, 3 hours after oral administration (dose 0.125 mg/kg)", "format": "functional, Canis lupus familiaris", "outline": "as §3"}, "Canis familiaris [12]": {"tested_on": "Canis familiaris", "experiment": "Cardiac contractility (decrease in the QA interval) in conscious dog 1 hour after oral administration (dose 0.125 mg/kg)", "format": "functional, Canis lupus familiaris", "outline": "as §3"}, "Canis familiaris [13]": {"tested_on": "Canis familiaris", "experiment": "Relative inotropic response (50 ug/kg Intravenously) to that of 4-[4-[2-(1,1-dioxo-2-isothiazolidinyl)ethyl]-1-piperidinyl]-6,7-dimethoxyquinazoline […], in dog", "format": "functional, Canis lupus familiaris", "outline": "as §1"}, "Canis familiaris [14]": {"tested_on": "Canis familiaris", "experiment": "Relative inotropic response (2 ug/kg Intravenously) to that of 4-[4-[2-(1,1-dioxo-2-isothiazolidinyl)ethyl]-1-piperidinyl]-6,7-dimethoxyquinazoline (5- ug/kg), in dog", "format": "functional, Canis lupus familiaris", "outline": "as §1"}, "Canis familiaris [15]": {"tested_on": "Canis familiaris", "experiment": "Cardiac contractility (decrease in the QA interval) in conscious dog, 3 hours after oral administration (dose 0.1 mg/kg)", "format": "functional, Canis lupus familiaris", "outline": "as §3"}, "Canis familiaris [16]": {"tested_on": "Canis familiaris", "experiment": "Cardiac contractility (decrease in the QA interval) in conscious dog 1 hour after oral administration (dose 0.1 mg/kg)", "format": "functional, Canis lupus familiaris", "outline": "as §3"}, "Canis familiaris [17]": {"tested_on": "Canis familiaris", "experiment": "Percent increase in dP/dtmax (positive inotropic activity) in anesthetized dog after administration of 2 micro mg/kg Intravenously", "format": "functional, Canis lupus familiaris", "outline": "as §2"}, "Canis familiaris [18]": {"tested_on": "Canis familiaris", "experiment": "Percent increase in dP/dtmax of positive inotropic activity in conscious dog after administration of 25 ug/kg orally"}, "Canis familiaris [19]": {"tested_on": "Canis familiaris", "experiment": "Percent increase in dP/dtmax of positive inotropic activity in conscious dog after administration of 100 ug/kg orally"}, "[20]": {"experiment": "Dissociation constant was determined", "format": "physicochemical"}, "Canis familiaris [21]": {"tested_on": "Canis familiaris", "experiment": "Relative inotropic response (250 ug/kg Intravenously) to that of 4-[4-[2-(1,1-dioxo-2-isothiazolidinyl)ethyl]-1-piperidinyl]-6,7-dimethoxyquinazoline (5- ug/kg), in dog", "format": "functional, Canis lupus familiaris", "outline": "as §1"}, "Canis familiaris [22]": {"tested_on": "Canis familiaris", "experiment": "Relative inotropic response (25 ug/kg Intravenously) to that of 4-[4-[2-(1,1-dioxo-2-isothiazolidinyl)ethyl]-1-piperidinyl]-6,7-dimethoxyquinazoline ([…]), in dog", "format": "functional, Canis lupus familiaris", "outline": "as §1"}, "Canis familiaris [23]": {"tested_on": "Canis familiaris", "experiment": "Cardiac contractility (decrease in the QA interval) in conscious dog, 3 hours after oral administration (dose 0.25 mg/kg)", "format": "functional, Canis lupus familiaris", "outline": "as §3"}, "Canis familiaris [24]": {"tested_on": "Canis familiaris", "experiment": "Percent increase in dP/dtmax (positive inotropic activity) in anesthetized dog after administration of 25 ug/kg Intravenously", "format": "functional, Canis lupus familiaris", "outline": "as §2"}, "Canis familiaris [25]": {"tested_on": "Canis familiaris", "experiment": "Cardiac contractility (decrease in the QA interval) in conscious dog 1 hour after oral administration (dose 0.25 mg/kg)", "format": "functional, Canis lupus familiaris", "outline": "as §3"}}}
{"smiles": "CC1CC(O)=NN=C1c1ccc(-n2ccnc2)cc1.Cl", "note": "(configuration not stated)", "values": [{"measurement": "Relative potency", "setting": "Canis familiaris [1]", "value": 1.6}, {"measurement": "Increase in dP/dtmax", "setting": "Canis familiaris [2]", "value": 100, "unit": "%"}]}
{"smiles": "Cc1cn(-c2cc(C)c3c(c2)CN2C(=N3)NC(=O)C2(C)C)c(C)n1", "values": [{"measurement": "Increase in dP/dtmax", "setting": "Canis familiaris [3]", "value": 20, "unit": "%"}]}
{"smiles": "Cc1cn(-c2cc(C)c3c(c2)CN2C(=N3)NC(=O)C2C)c(C)n1", "note": "(configuration not stated)", "values": [{"measurement": "Relative inotropic potency", "setting": "Canis familiaris [4]", "value": 0.9}, {"measurement": "Decrease in the QA interval", "setting": "Canis familiaris [5]", "value": 15, "unit": "ms"}, {"measurement": "Increase in dP/dtmax", "setting": "Canis familiaris [6]", "value": 12, "unit": "%"}, {"measurement": "Decrease in the QA interval", "setting": "Canis familiaris [7]", "value": 9, "unit": "ms"}]}
{"smiles": "O=C1CN2Cc3cc(-n4cncn4)ccc3N=C2N1", "values": [{"measurement": "Relative inotropic potency", "setting": "Canis familiaris [8]", "value": 1.7}, {"measurement": "Increase in dP/dtmax", "setting": "Canis familiaris [2]", "value": 63, "unit": "%"}]}
{"smiles": "Cc1cn(-c2ccc3c(c2)CN2CC(=O)NC2=N3)c(C)n1", "values": [{"measurement": "Relative inotropic potency", "setting": "Canis familiaris [9]", "value": 1.9}, {"measurement": "Decrease in the QA interval", "setting": "Canis familiaris [5]", "value": 10, "unit": "ms"}, {"measurement": "Increase in dP/dtmax", "setting": "Canis familiaris [10]", "value": 30, "unit": "%"}, {"measurement": "Decrease in the QA interval", "setting": "Canis familiaris [7]", "value": 6, "unit": "ms"}]}
{"smiles": "Cc1cc(-n2cncn2)cc2c1NC1=NC(=O)CN1C2", "values": [{"measurement": "Relative inotropic potency", "setting": "Canis familiaris [8]", "value": 3.2}, {"measurement": "Decrease in the QA interval", "setting": "Canis familiaris [11]", "value": 12, "unit": "ms"}, {"measurement": "Increase in dP/dtmax", "setting": "Canis familiaris [2]", "value": 76, "unit": "%"}, {"measurement": "Decrease in the QA interval", "setting": "Canis familiaris [12]", "value": 8, "unit": "ms"}]}
{"smiles": "Cc1ccc(-c2ccc3c(c2)C(C)N2CC(=O)N=C2N3)c(C)n1", "note": "(configuration not stated)", "values": [{"measurement": "Relative inotropic potency", "setting": "Canis familiaris [8]", "value": 1.6}, {"measurement": "Decrease in the QA interval", "setting": "Canis familiaris [11]", "value": 9, "unit": "ms"}, {"measurement": "Increase in dP/dtmax", "setting": "Canis familiaris [2]", "value": 50, "unit": "%"}, {"measurement": "Decrease in the QA interval", "setting": "Canis familiaris [12]", "value": 13, "unit": "ms"}]}
{"smiles": "Cc1ccc(-c2ccc3c(c2)CN2CC(=O)NC2=N3)c(C)n1", "values": [{"measurement": "Relative potency", "setting": "Canis familiaris [13]", "value": 1.3}, {"measurement": "Decrease in the QA interval", "setting": "Canis familiaris [5]", "value": 15, "unit": "ms"}, {"measurement": "Increase in dP/dtmax", "setting": "Canis familiaris [2]", "value": 29, "unit": "%"}, {"measurement": "Decrease in the QA interval", "setting": "Canis familiaris [7]", "value": 14, "unit": "ms"}]}
{"smiles": "Cc1cc(-n2cnnc2)cc2c1NC1=NC(=O)CN1C2", "values": [{"measurement": "Relative potency", "setting": "Canis familiaris [13]", "value": 0.5}, {"measurement": "Increase in dP/dtmax", "setting": "Canis familiaris [2]", "value": 24, "unit": "%"}]}
{"smiles": "Cc1ccc(-c2cc(C)c3c(c2)CN2CC(=O)NC2=N3)c(C)n1", "values": [{"measurement": "Relative inotropic potency", "setting": "Canis familiaris [4]", "value": 2.7}, {"measurement": "Decrease in the QA interval", "setting": "Canis familiaris [11]", "value": 15, "unit": "ms"}, {"measurement": "Increase in dP/dtmax", "setting": "Canis familiaris [6]", "value": 30, "unit": "%"}, {"measurement": "Decrease in the QA interval", "setting": "Canis familiaris [12]", "value": 15, "unit": "ms"}]}
{"smiles": "Cc1cn(-c2cc(C)c3c(c2)CN2CC(=O)NC2=N3)c(C)n1", "values": [{"measurement": "Relative inotropic potency", "setting": "Canis familiaris [14]", "value": 7.8}, {"measurement": "Decrease in the QA interval", "setting": "Canis familiaris [15]", "value": 15, "unit": "ms"}, {"measurement": "Decrease in the QA interval", "setting": "Canis familiaris [16]", "value": 5, "unit": "ms"}, {"measurement": "Increase in dP/dtmax", "setting": "Canis familiaris [17]", "value": 23, "unit": "%"}, {"measurement": "Increase in dP/dtmax", "setting": "Canis familiaris [18]", "value": 20, "unit": "%"}, {"measurement": "Increase in dP/dtmax", "setting": "Canis familiaris [19]", "value": 50, "unit": "%"}]}
{"smiles": "O=C1CN2Cc3ccccc3N=C2N1", "values": [{"measurement": "pKa", "setting": "[20]", "value": 10.9}, {"measurement": "Relative inotropic potency", "setting": "Canis familiaris [21]", "value": 0.1}, {"measurement": "Increase in dP/dtmax", "setting": "Canis familiaris [3]", "value": 24, "unit": "%"}]}
{"smiles": "Cc1[nH]c(=O)c(C#N)cc1-c1ccncc1", "note": "[MILRINONE]", "values": [{"measurement": "Relative potency", "setting": "Canis familiaris [22]", "value": 1.6}, {"measurement": "Decrease in the QA interval", "setting": "Canis familiaris [23]", "value": 7, "unit": "ms"}, {"measurement": "Increase in dP/dtmax", "setting": "Canis familiaris [24]", "value": 46, "unit": "%"}, {"measurement": "Decrease in the QA interval", "setting": "Canis familiaris [25]", "value": 13, "unit": "ms"}]}
{"smiles": "Cc1cn(-c2cc(C)c3[nH]c(=O)ccc3c2)c(C)n1", "note": "[NANTERINONE]", "values": [{"measurement": "pKa", "setting": "[20]", "value": 11.2}]}
{"smiles": "C[C@@H]1C(=O)NC2=Nc3cccc(Cl)c3CN21", "note": "[QUAZINONE]", "values": [{"measurement": "Relative inotropic potency", "setting": "Canis familiaris [21]", "value": 0.3}, {"measurement": "Increase in dP/dtmax", "setting": "Canis familiaris [3]", "value": 66, "unit": "%"}]}
